JMJD2C inh – inhibitors of GASC-1 histone demethylase, primary screen, biochemical, fluorescence, DELFIA europium; GST-JMJD2C(1-420) H3K9me3 demethylation; 0.069% of 330,000 active; inhibition, % at 2.35 µM; Lysine-specific demethylase 4C (Homo sapiens), Q9H3R0; AID 2099, 2009;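 active = more than half of a compound's replicate wells show inhibition beyond 50%, single wells judged on their own value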;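 note: signal counts dimethyl H3K9 product captured on neutravidin plate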
Target sequence (Q9H3R0 1-420 limits assumed): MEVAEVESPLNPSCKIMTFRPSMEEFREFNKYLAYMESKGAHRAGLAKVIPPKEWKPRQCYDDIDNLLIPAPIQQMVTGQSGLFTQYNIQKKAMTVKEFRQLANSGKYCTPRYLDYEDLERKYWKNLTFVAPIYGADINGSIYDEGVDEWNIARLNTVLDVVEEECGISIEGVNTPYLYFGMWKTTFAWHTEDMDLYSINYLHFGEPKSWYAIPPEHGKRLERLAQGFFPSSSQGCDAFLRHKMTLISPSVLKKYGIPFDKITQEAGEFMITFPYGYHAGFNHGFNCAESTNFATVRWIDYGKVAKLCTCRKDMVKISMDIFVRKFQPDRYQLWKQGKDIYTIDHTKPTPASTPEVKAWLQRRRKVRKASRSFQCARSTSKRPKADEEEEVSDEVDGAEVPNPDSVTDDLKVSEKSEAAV
Apaf1 inhib – inhibitors of human Apaf-1 apoptosome, primary screen, biochemical, DEVD-Rh110 fluorescence, uHTS; inhibition, % at 20 µM; reconstituted apoptosome caspase-3 activity; 0.71% of 330,000 active; active = inhibition of at least 40% at 20 µM
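Material: reconstituted apoptosome with Apaf-1, cytochrome c, caspase-9, procaspase-3, dATP / Buffer or medium: pH 7.5 Hepes buffer with CHAPS, BSA, DTT / Also added: cytochrome c with DEVD-Rh110 / Schedule: compound with Apaf-1, dATP, procaspase-3 30 min, then 50 min reaction, room temperature / Technique: rhodamine 110 fluorescence at Ex 480/Em 540 nm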
TDP2 inh – human TDP2 enzyme inhibitors, primary screen, biochemical, epi absorbance, recombinant enzyme; Tyrosyl-DNA phosphodiesterase 2 (Homo sapiens), O95551; inhibition, % at 12.8 µM; T5PNP hydrolysis, p-nitrophenol absorbance 415 nm; 0.34% of 370,000 active;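 active = inhibition above the mean of all tested compounds plus 3 SD, set per campaign, cut at about 25% in these data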
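System: recombinant human TDP2 / Amount: 120 nM TDP2 per well / Also added: 5 mM T5PNP chromogenic substrate / Doses: 12.8 µM single point, 1% DMSO / Incubation: 2 h at 37 °C / Detection: p-Nitrophenol epi absorbance / Evaluation: % inhibition relative to enzyme-containing and enzyme-free wells / Repeats: singlicate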
PAD4 inh – human PAD4 inhibitors, primary screen, biochemical, fluorescence polarization, 1536-well format; Protein-arginine deiminase type-4 (Homo sapiens), Q9UM07; recombinant PAD4, RCA probe fluorescence polarization; inhibition, % at 6.36 µM; 0.41% of 330,000 active;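 active = percent inhibition above a cutoff equal to the mean of all tested compounds plus 3 SD, cut at about 15% in these data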
GSTO1 inh – inhibitors of recombinant GSTO1, primary screen, counter-screen for RBBP9 inhibitor project, biochemical, fluorescence polarization | activity-based probe fluorescence polarization | inhibition, % at 5.96 µM | 1.1% of 300,000 active | AID 1974, 2009;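 active = inhibition above the campaign mean inhibition plus 3 SD, cut at about 35% in these data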
SUMO HTRF inh – inhibitors of in vitro SUMOylation cascade, primary screen, biochemical, HTRF, uHTS. SUMO-conjugating enzyme UBC9 (Homo sapiens), P63279. HTRF SUMOylation assay, SAE1/SAE2 + UBC9. inhibition, % at 35 µM. 0.36% of 290,000 active; in the data active = inhibition above about 50%, passing the limit was not always enough
Target sequence (P63279 whole entry, looked up): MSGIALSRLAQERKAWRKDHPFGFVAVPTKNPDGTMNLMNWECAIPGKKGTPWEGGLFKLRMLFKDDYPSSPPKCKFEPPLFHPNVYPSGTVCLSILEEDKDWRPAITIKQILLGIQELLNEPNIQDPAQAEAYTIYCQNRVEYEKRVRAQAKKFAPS
Apaf-1 inh conf2 – Apaf-1 inhibitors, single-dose retest, confirmation, biochemical, fluorescence, DEVD-Rh110, 20 µM; shares compounds with Apaf1 inhib; reconstituted apoptosome, caspase-3 DEVD-Rh110 fluorescence; inhibition, % at 20 µM; 25% of 1,800 active; AID 504614, 2011;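 active = mean inhibition of at least 40% at 20 µM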
Rh110 interf inh – Rh110 fluorescence interference by putative Apaf-1 inhibitors, confirmation, artefact control for Apaf-1 inhibitor project, biochemical, 20 µM; activation (fluorescence interference), % at 20 µM; 1,800 tested, under 10 active; shares compounds with Apaf1 inhib; quenched caspase reaction;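 active = signal rise of 40% or more at 20 µM, treated as a fluorescence artifact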
Each line names hits and unclear results; the compound was inactive in the other large screens (follow-up assays come after a bar, where shown). Compounds with a hit are over-represented: about 1.6% of the library has one in this group of screens.

Cc1cc(NC(=O)CSCC(=O)Nc2ccc(C)c(C)c2)no1	Apaf1 inhib 54 (no result: GSTO1 inh, SUMO HTRF inh) | Apaf-1 inh conf2 inactive | Rh110 interf inh inactive
C#CCOCCOCCOCCNc1nc(N2CCN(C(=O)[C@H](CCCCN)n3cc(CN)nn3)CC2)nc(N2CCN(C(=O)[C@H](CCCCN)n3cc([C@@H](N)[C@H](C)CC)nn3)CC2)n1	Apaf1 inhib 40 (no result: GSTO1 inh, SUMO HTRF inh) | Apaf-1 inh conf2 inactive | Rh110 interf inh inactive
COc1ccc(-c2cc(=O)c3c(O)cc(O)cc3o2)cc1	none (no result: JMJD2C inh, SUMO HTRF inh)
CC(C)C[C@H](NC1(C(=O)NC2CCCCC2)CCCCC1)C(=O)NCCc1c[nH]c2ccccc12	none (no result: JMJD2C inh, Apaf1 inhib, PAD4 inh, GSTO1 inh, SUMO HTRF inh)
O=C1C(=O)N(CCN2CCOCC2)C(c2ccccc2)/C1=C(\O)c1ccc2c(c1)OCCO2 (stereo not drawn)	Apaf1 inhib 50 | Apaf-1 inh conf2 inactive | Rh110 interf inh inactive
CC(C)(C)N(Cc1cn(Cc2ccccc2)nn1)S(=O)(=O)c1ccc(N2CCCCC2)cc1Br	none (no result: JMJD2C inh, Apaf1 inhib, PAD4 inh, GSTO1 inh, SUMO HTRF inh)
Cc1ccc(-c2nc(C3CCCN(S(=O)(=O)c4ccc(Cl)s4)C3)no2)cc1 (stereo not drawn)	none (no result: JMJD2C inh, Apaf1 inhib, PAD4 inh, GSTO1 inh, SUMO HTRF inh)
Cc1[nH]c2ccccc2c1/C=N/NC(N)=S	none
COC(=O)c1ccc2c(c1)C(=O)/C(=C/c1ccc(O)cc1)O2	none (no result: Apaf1 inhib)
C#CCOCCOCCOCCNc1nc(N2CCN(C(=O)[C@H](CCCN=C(N)N)n3cc(C(N)[C@@H](C)CC)nn3)CC2)nc(N2CCN(C(=O)[C@H](CCCCN)n3cc([C@@H](N)[C@H](C)CC)nn3)CC2)n1 (stereo partly drawn)	Apaf1 inhib 50 (no result: GSTO1 inh, SUMO HTRF inh) | Apaf-1 inh conf2 inactive | Rh110 interf inh inactive
CCN(c1ccccc1)S(=O)(=O)c1ccc2ccccc2c1	none
O=C(OCc1cn(Cc2ccccc2)nn1)N1CCCC1	none (no result: JMJD2C inh, Apaf1 inhib, PAD4 inh, GSTO1 inh, SUMO HTRF inh)
COC(=O)C1CN(Cc2ccc(C)cc2)CCS(=O)(=O)N1Cc1cn(Cc2ccc(OC)cc2)nn1 (stereo not drawn)	none (no result: JMJD2C inh, Apaf1 inhib, PAD4 inh, GSTO1 inh, SUMO HTRF inh)
CC12CCC(=O)N1C(C(=O)Nc1ccccc1N1CCCCC1)CS2 (stereo not drawn)	Apaf1 inhib 48 (no result: GSTO1 inh, SUMO HTRF inh) | Apaf-1 inh conf2 inactive | Rh110 interf inh inactive
Cc1cc2cc(CNC(=O)Nc3cccc(Cl)c3)ccc2n1C	Apaf1 inhib 49 | Apaf-1 inh conf2 inactive | Rh110 interf inh inactive
c1ccc(-n2cnnc2SCc2cn3ccsc3n2)cc1	none
NC(=O)CSc1nc2scc(-c3ccc(Cl)cc3)c2c(=O)n1Cc1ccccc1	Apaf1 inhib 47 | Apaf-1 inh conf2 inactive | Rh110 interf inh inactive
Cc1cc2cc(CNC(=O)c3ccc(S(=O)(=O)N(C)C)cc3)ccc2n1C	Apaf1 inhib 45 | Apaf-1 inh conf2 inactive | Rh110 interf inh inactive
c1ccc(CNc2nc(NCc3ccccc3)c3ccccc3n2)cc1	Apaf1 inhib 66 (no result: TDP2 inh) | Apaf-1 inh conf2 inactive | Rh110 interf inh inactive
COc1ccc(OC)c(S(=O)(=O)N2CCCCC2C(=O)N2CCN(c3ccc(F)cc3)CC2)c1 (stereo not drawn)	none (no result: JMJD2C inh, Apaf1 inhib, PAD4 inh, GSTO1 inh, SUMO HTRF inh)
COc1cccc2cc(C(=O)NCc3ccc(Cl)cc3)c(=N)oc12	Apaf1 inhib 42 | Apaf-1 inh conf2 inactive | Rh110 interf inh inactive
C=CCn1c(SCC(=O)NCCc2ccccc2)nnc1C1CC1	Apaf1 inhib 42 (no result: SUMO HTRF inh) | Apaf-1 inh conf2 inactive | Rh110 interf inh inactive
C#CCOCCOCCOCCNc1nc(N2CCN(C(=O)[C@H](CCCCN)n3cc(CCCC)nn3)CC2)nc(N2CCN(C(=O)[C@H](CCCCN)n3cc(CCCC)nn3)CC2)n1	Apaf1 inhib 50 | Apaf-1 inh conf2 inactive | Rh110 interf inh inactive
Cc1ccc2nc(/C(C#N)=C\c3ccc(N4CCOCC4)o3)[nH]c2c1	Apaf1 inhib 44 | Apaf-1 inh conf2 inactive | Rh110 interf inh inactive
O=C(Nc1ccccc1N1CCCC1)C1CCN(S(=O)(=O)c2cccc(C(F)(F)F)c2)CC1	Apaf1 inhib 42 (no result: SUMO HTRF inh) | Apaf-1 inh conf2 inactive | Rh110 interf inh inactive
C#CCOCCOCCOCCNc1nc(N2CCN(C(=O)[C@H](CCCCN)n3cc([C@@H](N)[C@H](C)CC)nn3)CC2)nc(N2CCN(C(=O)[C@H](CCC(=O)O)n3cc([C@@H](N)CCCCN)nn3)CC2)n1	Apaf1 inhib 47 (no result: GSTO1 inh, SUMO HTRF inh) | Apaf-1 inh conf2 inactive | Rh110 interf inh inactive
Cc1cc2cc(CNC(=S)Nc3ccc(OC(F)(F)F)cc3)ccc2n1C	Apaf1 inhib 59 | Apaf-1 inh conf2 inactive | Rh110 interf inh inactive
COc1cccc(N2CCN(CC(=O)N(C)Cc3ccccc3Cl)CC2)c1	none (no result: JMJD2C inh, Apaf1 inhib, PAD4 inh, GSTO1 inh, SUMO HTRF inh)
C#CCOCCOCCOCCNc1nc(N2CCN(C(=O)[C@H](CCCCN)n3cc([C@@H](N)C(C)CC)nn3)CC2)nc(N2CCN(C(=O)[C@H](CCCCN)n3cc([C@@H](N)CO)nn3)CC2)n1 (stereo partly drawn)	none (no result: TDP2 inh)
C/C(=N\O)c1ccc2c3ccccc3n(C)c2c1	none
COC(=O)[C@]12C[C@H](CC(=O)NCc3cccs3)C(=O)N(Cc3ccco3)C1=C[C@H](C1CCCC1)O[C@@H]2C	none (no result: JMJD2C inh, Apaf1 inhib, PAD4 inh, GSTO1 inh, SUMO HTRF inh)
CCN(CC)c1ccc(S(=O)(=O)N2CCCCC2)cc1NC(=O)C1CSC2(C)CCC(=O)N12 (stereo not drawn)	Apaf1 inhib 51 (no result: GSTO1 inh, SUMO HTRF inh) | Apaf-1 inh conf2 inactive | Rh110 interf inh inactive
CCC(C)[C@@H](C(=O)OC)N(Cc1cn(Cc2ccccc2)nn1)S(=O)(=O)c1ccccc1Br (stereo partly drawn)	none (no result: JMJD2C inh, Apaf1 inhib, PAD4 inh, GSTO1 inh, SUMO HTRF inh)
Cc1cc(C)c(S(=O)(=O)NCc2ccc3c(c2)cc(C)n3C)c(C)c1	Apaf1 inhib 44 | Apaf-1 inh conf2 inactive | Rh110 interf inh inactive
CCCCC(CC)CN1C(=O)/C(=C/c2ccncc2)SC1=S (stereo not drawn)	Apaf1 inhib 42 | Apaf-1 inh conf2 inactive | Rh110 interf inh inactive
Cc1cccc(NC(=O)NCc2ccc3c(c2)cc(C)n3C)c1	Apaf1 inhib 54 | Apaf-1 inh conf2 inactive | Rh110 interf inh inactive
